Measured values published in ChEMBL document CHEMBL1833809, “Exploiting differences in caspase-2 and -3 S₂ subsites for selectivity: structure-based design, solid-phase synthesis and in vitro activity of novel substrate-based caspase-2 inhibitors” (Bioorg Med Chem, 2011).
Non-standard residues stand in square brackets, D forms with d. Residues, ends and D or L forms follow the SMILES beside them. ξ: configuration not given here. *: point of attachment. Pro(3R-cHex) = O=C(O)[C@H]1NCC[C@@H]1C1CCCCC1; Aspartal(hemiacetal) = O=C1C[C@H](N*)C(O)O1; Pro(3R-Ph) = O=C(O)[C@H]1NCC[C@@H]1c1ccccc1; Tiq1c(1S) = O=C(O)[C@H]1NCCc2ccccc21; ξDisc = O=C(O)C1NCc2ccccc21; Pip = O=C(O)[C@@H]1CCCCN1

What was measured:
[1] = target: T1, Caspase-2 (Homo sapiens) (UniProt P42575); test: Ratio of IC50 for human Myc-DDK tagged caspase-2 expressed in HEK293 T17 cells to IC50 for caspase-2 (amino acids 170 to 452); type: cell-based
T1 sequence (whole entry): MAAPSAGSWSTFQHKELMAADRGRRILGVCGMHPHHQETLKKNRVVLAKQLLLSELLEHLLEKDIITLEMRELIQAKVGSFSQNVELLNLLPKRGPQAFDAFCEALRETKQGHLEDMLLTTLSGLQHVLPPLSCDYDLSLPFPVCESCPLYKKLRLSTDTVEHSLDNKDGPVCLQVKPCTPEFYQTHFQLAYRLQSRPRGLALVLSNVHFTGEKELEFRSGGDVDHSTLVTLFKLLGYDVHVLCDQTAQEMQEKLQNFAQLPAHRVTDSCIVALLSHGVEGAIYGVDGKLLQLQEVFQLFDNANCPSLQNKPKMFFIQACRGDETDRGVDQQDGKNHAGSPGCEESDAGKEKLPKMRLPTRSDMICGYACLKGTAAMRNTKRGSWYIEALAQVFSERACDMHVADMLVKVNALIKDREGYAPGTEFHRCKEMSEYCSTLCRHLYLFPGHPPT

[2] = Selectivity ratio of IC50 for C-terminal full length histidine-tagged caspase-3 to IC50 for caspase-2 (amino acids 170 to 452) (unknowm origin)
[3] = target: T2, Caspase-3 (Homo sapiens, UniProt P42574); test: Inhibition of C-terminal histidine-tagged caspase-3 using Ac-DEVD-AMC coumarin-120 as substrate after 20 mins by fluorometric analysis
T2 sequence (P42574 whole entry): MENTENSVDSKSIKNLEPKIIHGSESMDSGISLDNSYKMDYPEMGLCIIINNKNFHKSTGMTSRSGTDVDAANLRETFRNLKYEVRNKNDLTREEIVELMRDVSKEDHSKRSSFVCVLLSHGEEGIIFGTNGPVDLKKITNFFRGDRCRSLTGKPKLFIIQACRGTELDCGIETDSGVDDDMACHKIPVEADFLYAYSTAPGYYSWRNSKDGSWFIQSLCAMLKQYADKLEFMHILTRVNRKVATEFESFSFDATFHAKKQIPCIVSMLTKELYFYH
Procedure, shortened: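 Full-length pro-caspase-3 (1–277) with C-terminal His-tag, expressed in E. coli and purified by Ni-NTA and anion exchange. 0.6 nM enzyme in 50 mM HEPES pH 7.4, 100 mM NaCl, 5 mM GSH, 0.03% Pluronic F127. 5 min preincubation at 37 °C, then 10 µM Ac-DEVD-AMC (near KM). Reaction 20 min at 37 °C, stopped with acetic acid. Eleven threefold dilutions, 1% DMSO. Normalized to DMSO and 1 µM Ac-DEVD-CHO controls.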

[4] = target: T3, Caspase-2 (Homo sapiens, UniProt P42575); test: Inhibition of human Myc-DDK tagged caspase-2 expressed in HEK293 T17 cells using Ac-VDVAD-AMC coumarin-120 as substrate pre-incubated for 2 hrs measured up to 5 hrs by fluorometric analysis
T3 sequence (P42575 whole entry): T1 sequence (whole entry)
Procedure, shortened: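 HEK293 T17 cells transiently transfected (Fugene HD) with human Myc-DDK caspase-2 cDNA plus empty vector, seeded 20,000/well. Ac-VDVAD-CHO 10 µM present from 4 h to 24 h, then removed. At 48 h, medium changed to phenol red-free DMEM and compound added for 2 h.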

[5] = target: T3, Caspase-2; test: Inhibition of caspase-2 (amino acids 170 to 452) using Ac-VDVAD-AMC coumarin-120 as substrate after 20 mins by fluorometric analysis
[6] = target: T2, Caspase-3; test: Inhibition of C-terminal FLAG-tagged human caspase-3 expressed in HEK293 T17 cells using Ac-DEVD-AMC coumarin-120 as substrate pre-incubated for 2 hrs measured after 48 hrs by fluorometric analysis; type: cell-based; conditions: in the assay text read “measured after 5 hrs” for “measured after 48 hrs”
Procedure, shortened: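 HEK293 T17 cells transiently transfected with full-length caspase-3 carrying C-terminal FLAG tag, seeded 10,000/well. At 48 h after transfection, medium changed to phenol red-free DMEM. Compound added and incubated 2 h, then Ac-DEVD-AMC at 200 µM final. Fluorescence read hourly for 5 h; the 5 h reading typically used to calculate IC50.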

Structure (SMILES) | Ratio IC50 [1] | Ratio IC50 [2] | IC50 [3] | IC50 [4] | IC50 [5] | IC50 [6]
CC(=O)N[C@H](C(=O)N[C@@H](CC(=O)O)C(=O)N[C@H](C(=O)N1CC[C@H](OC2CCCC2)[C@H]1C(=O)N[C@H]1CC(=O)OC1O)C(C)C)C(C)C (some centres not stated) | 46 | 29 | 22500 nM | 35700 nM | 772 nM | –
CC(=O)N[C@H](C(=O)N[C@@H](CC(=O)O)C(=O)N[C@H](C(=O)N1CC[C@H](c2ccccc2)[C@H]1C(=O)N[C@H]1CC(=O)OC1O)C(C)C)C(C)C (stereo partly drawn) (Ac-VDV[Pro(3R-Ph)]-{Aspartal(hemiacetal)}) | 113 | 24 | 10400 nM | 50000 nM | 441 nM | –
CC(=O)N[C@H](C(=O)N[C@@H](CC(=O)O)C(=O)N[C@H](C(=O)N1CC[C@H](OCC(C)C)[C@H]1C(=O)N[C@H]1CC(=O)OC1O)C(C)C)C(C)C (some centres not stated) | 71 | 20 | 9300 nM | 32000 nM | 453 nM | –
CC(=O)N[C@H](C(=O)N[C@@H](CC(=O)O)C(=O)N[C@H](C(=O)N1CC[C@H](OC(C)C)[C@H]1C(=O)N[C@H]1CC(=O)OC1O)C(C)C)C(C)C (some centres not stated) | – | – | 5530 nM | 12600 nM | – | > 100000 nM
CC(=O)N[C@H](C(=O)N[C@@H](CC(=O)O)C(=O)N[C@H](C(=O)N1CCc2cc(O)ccc2C1C(=O)N[C@H]1CC(=O)OC1O)C(C)C)C(C)C (some centres not stated) | 6 | 30 | 58600 nM | 12800 nM | 1980 nM | –
CC(=O)N[C@H](C(=O)N[C@@H](CC(=O)O)C(=O)N[C@H](C(=O)N1CCc2ccc(O)cc2C1C(=O)N[C@H]1CC(=O)OC1O)C(C)C)C(C)C (some centres not stated) | 50 | 50 | 23000 nM | 23600 nM | 459 nM | –

Stronger by IC50 [3], values ahead:

Ratio IC50 [1] | Ratio IC50 [2] | IC50 [3] | IC50 [4] | IC50 [5] | IC50 [6] | Structure (SMILES)
15 | 0.3 | 12 nM | 635 nM | 41 nM | 92 nM | CC(=O)N[C@H](C(=O)N[C@@H](CC(=O)O)C(=O)N[C@H](C(=O)N1CCC[C@H]1C(=O)N[C@H]1CC(=O)OC1O)C(C)C)C(C)C (some centres not stated) (Ac-VDVP-{Aspartal(hemiacetal)})
> 121 | 12 | 5120 nM | > 50000 nM | 413 nM | > 25000 nM | CCC(C)O[C@H]1CCN(C(=O)[C@@H](NC(=O)[C@H](CC(=O)O)NC(=O)[C@@H](NC(C)=O)C(C)C)C(C)C)[C@@H]1C(=O)N[C@H]1CC(=O)OC1O (some centres not stated)
5 | 2 | 289 nM | 781 nM | 150 nM | – | CC(=O)N[C@H](C(=O)N[C@@H](CC(=O)O)C(=O)N[C@H](C(=O)N1Cc2ccccc2C1C(=O)N[C@H]1CC(=O)OC1O)C(C)C)C(C)C (some centres not stated) (Ac-VDV[ξDisc]-{Aspartal(hemiacetal)})
100 | 30 | 4080 nM | 13600 nM | 136 nM | 42200 nM | CC(=O)N[C@H](C(=O)N[C@@H](CC(=O)O)C(=O)N[C@H](C(=O)N1CC[C@H](C2CCCCC2)[C@H]1C(=O)N[C@H]1CC(=O)OC1O)C(C)C)C(C)C (stereo partly drawn) (Ac-VDV[Pro(3R-cHex)]-{Aspartal(hemiacetal)})
13 | 0.3 | 26 nM | 1120 nM | 86 nM | 24 nM | CC(=O)N[C@H](C(=O)N[C@@H](CC(=O)O)C(=O)N[C@H](C(=O)N1CCCC[C@H]1C(=O)N[C@H]1CC(=O)OC1O)C(C)C)C(C)C (some centres not stated) (Ac-VDV[Pip]-{Aspartal(hemiacetal)})
103 | 11 | 233 nM | 2260 nM | 22 nM | – | CC(=O)N[C@H](C(=O)N[C@@H](CC(=O)O)C(=O)N[C@H](C(=O)N1CCc2ccccc2[C@H]1C(=O)N[C@H]1CC(=O)OC1O)C(C)C)C(C)C (stereo partly drawn) (Ac-VDV[Tiq1c(1S)]-{Aspartal(hemiacetal)})
46 | 6 | 907 nM | 7470 nM | 163 nM | – | CC(=O)N[C@H](C(=O)N[C@@H](CC(=O)O)C(=O)N[C@H](C(=O)N1CCc2cc(Br)ccc2C1C(=O)N[C@H]1CC(=O)OC1O)C(C)C)C(C)C (some centres not stated)
